Measurements gathered from unrelated publications.
PIK3CD: Phosphatidylinositol 4,5-bisphosphate 3-kinase catalytic subunit delta isoform (PIK3CD, Homo sapiens, UniProt O00329)
NTSR1: Neurotensin receptor type 1 (NTSR1, Homo sapiens, UniProt P30989)
COQ8A: Atypical kinase COQ8A, mitochondrial (COQ8A, Homo sapiens, UniProt Q8NI60)

| SMILES | target | read-out | mode | technique | pH | endpoint | value |
| --- | --- | --- | --- | --- | --- | --- | --- |
| Cc1nc(Nc2ccc3c(c2)/C(=C/c2ccccc2Cl)C(=O)N3)c2ccccc2n1 | PIK3CD | enzyme activity | inhibitor | ADP detection | – | IC50 | 578 nM |
| COc1ccccc1C1CCN(c2nc(C3(C)CCCC3)nc3ccc(N(C)CCO)cc23)CC1 | NTSR1 | β-arrestin recruitment | agonist | – | – | EC50 | 40200 nM |
| Nc1ncnc2c1ncn2[C@@H]1O[C@H](COP(=O)(O)OP(=O)(O)OP(=O)(O)O)[C@@H](O)[C@H]1O | P2X purinoceptor 3 (P2rx3, Rattus norvegicus, UniProt P49654) | ion current | agonist | patch clamp | – | EC50 | 271 nM |
| Cc1nc(Nc2ccc3c(c2)C(C)(C)C(=O)N3)c2ccccc2n1 | PIK3CD | enzyme activity | inhibitor | ADP detection | – | IC50 | > 1000 nM |
| CC(C)Oc1ccc(S(=O)(=O)c2ccc(Oc3cc(OCC(N)=O)c(C(=O)C(Cl)Cl)cc3[N+](=O)[O-])cc2)cc1 | [Pyruvate dehydrogenase (acetyl-transferring)] kinase isozyme 1, mitochondrial (PDK1, Homo sapiens, UniProt Q15118) | enzyme activity | inhibitor | ATP luminescence | – | IC50 | 140 nM |
| O=C(Nc1nc2n(n1)C(c1ccc(F)cc1)C=C(c1ccccc1)N2)c1cccc([N+](=O)[O-])c1 (stereo not drawn) | COQ8A | ligand displacement | – | TR-FRET | – | IC50 | 3850 nM |
| COc1ccccc1C1CCN(c2nc(C3(C(F)(F)F)CCCC3)nc3ccc(N(C)CCO)cc23)CC1 | NTSR1 | β-arrestin recruitment | agonist | – | – | EC50 | 18000 nM |
| Cc1nc(Nc2ccc3c(c2)/C(=C/c2ccccc2)C(=O)N3Cc2ccccc2)c2ccccc2n1 | PIK3CD | enzyme activity | inhibitor | ADP detection | – | IC50 | 225 nM |
| COc1cc(/C=C/C(=O)O)ccc1O | Sarcoplasmic/endoplasmic reticulum calcium ATPase 1 (ATP2A1, Oryctolagus cuniculus, UniProt P04191) | binding | – | fluorescence | pH 7.2 | Kd | 86000 nM |
| Cc1nc(Nc2ccc3c(c2)CC(=O)N3)c2ccccc2n1 | PIK3CD | enzyme activity | inhibitor | ADP detection | – | IC50 | 397 nM |
| COc1ccc2c(c1)CCc1c-2n[nH]c1C(=O)N1CCc2nc3cc(-c4ccccc4)[nH]n3c(=O)c2C1 | COQ8A | ligand displacement | – | TR-FRET | – | IC50 | 2730 nM |
| Cc1nc(Nc2ccc3c(c2)C(C)(C)C(=O)N3C)c2ccccc2n1 | PIK3CD | enzyme activity | inhibitor | ADP detection | – | IC50 | 719 nM |
| CC(C)(C)OC(=O)N1CCN(Cc2ccn(Cc3ccc(Cl)cc3)c(=O)c2O)CC1 | Lysine-specific demethylase 6A (Homo sapiens, UniProt O15550) | enzyme activity | inhibitor | AlphaScreen | – | IC50 | 5430 nM |
| CCc1ccc(NC(=O)CSc2nc(-c3ccc(C)cc3)nc3c2Cc2c(CO)cnc(C)c2O3)cc1 | COQ8A | ligand displacement | – | TR-FRET | – | IC50 | 8630 nM |
| NC(=O)c1ncc(N2CCCCC2)nc1Nc1ccc(C2CCN(C[C@H]3CCN(c4ccc5c(c4)C(=O)N(C4CCC(=O)NC4=O)C5=O)C3)CC2)cc1 (stereo partly drawn) | Tyrosine-protein kinase BTK (BTK, Homo sapiens, UniProt Q06187, L528W) | binding | – | SPR | – | Kd | 88 nM |
| COc1cc2ncnc(Nc3ccc4c(c3)/C(=C/c3ccccc3)C(=O)N4C)c2cc1OC | PIK3CD | enzyme activity | inhibitor | ADP detection | – | IC50 | 277 nM |
| Cc1ccc2c(=O)cc(C(=O)Nc3c(C(=O)c4ccc(F)cc4)oc4ccccc34)oc2c1C | COQ8A | ligand displacement | – | TR-FRET | – | IC50 | 9680 nM |
| C[C@]12C[C@H](O)[C@H]3[C@@H](CCC4=CC(=O)CC[C@@]43C)[C@@H]1CC[C@@H]2C(=O)CO | Mineralocorticoid receptor (NR3C2, Homo sapiens, UniProt P08235) | reporter gene | agonist | luciferase | – | EC50 | 11.3 nM |
